# Laboratory results taken from ChEMBL document CHEMBL3046946, “Design, synthesis, and insecticidal activities of new N-benzoyl-N'-phenyl-N'-sulfenylureas” (2009).
# What was measured:
# Type in all cases: functional
# Mythimna separata [1] = test: Insecticidal activity against fourth-instar larval stage of Mythimna separata (Oriental armyworm) in compound-pretreated corn leaves assessed as mortality at 1 mg/l at 25 +/-1degC after 4 days
# Mythimna separata [2] = test: Insecticidal activity against fourth-instar larval stage of Mythimna separata (Oriental armyworm) in compound-pretreated corn leaves assessed as mortality at 0.25 mg/l at 25 +/-1degC after 4 days
# Mythimna separata [3] = test: Insecticidal activity against fourth-instar larval stage of Mythimna separata (Oriental armyworm) in compound-pretreated corn leaves assessed as mortality at 0.5 mg/l at 25 +/-1degC after 4 days
# Culex pipiens pallens [4] = test: Insecticidal activity against fourth-instar larval stage of Culex pipiens pallens (mosquito) assessed as mortality at 0.0025 mg/l at 25 +/-1degC after 8 days; conditions: 192 h
# Outline: (§1)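 Compounds dissolved in acetone, then diluted with distilled water to the test concentrations. Twenty fourth-instar larvae were placed in 10 mL of each test solution and reared for 8 days. Mortality was scored on a 0–100 scale, where 0 is no activity and 100 is total kill.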
# Culex pipiens pallens [5] = test: Insecticidal activity against fourth-instar larval stage of Culex pipiens pallens (mosquito) assessed as mortality at 0.01 mg/l at 25 +/-1degC after 8 days; conditions: 192 h; outline: as §1
# Culex pipiens pallens [6] = test: Insecticidal activity against fourth-instar larval stage of Culex pipiens pallens (mosquito) assessed as mortality at 0.005 mg/l at 25 +/-1degC after 8 days; conditions: 192 h; outline: as §1
# Mythimna separata [7] = test: Insecticidal activity against fourth-instar larval stage of Mythimna separata (Oriental armyworm) in compound-pretreated corn leaves assessed as mortality at 2.5 mg/l at 25 +/-1degC after 4 days
# Mythimna separata [8] = test: Insecticidal activity against fourth-instar larval stage of Mythimna separata (Oriental armyworm) in compound-pretreated corn leaves assessed as mortality at 200 mg/l at 25 +/-1degC after 4 days
# Culex pipiens pallens [9] = test: Insecticidal activity against fourth-instar larval stage of Culex pipiens pallens (mosquito) assessed as mortality at 2.5 mg/l at 25 +/-1degC after 8 days; conditions: 192 h; outline: as §1
# Mythimna separata [10] = test: Insecticidal activity against fourth-instar larval stage of Mythimna separata (Oriental armyworm) in compound-pretreated corn leaves assessed as mortality at 50 mg/l at 25 +/-1degC after 4 days
# Culex pipiens pallens [11] = test: Insecticidal activity against fourth-instar larval stage of Culex pipiens pallens (mosquito) assessed as mortality at 5 mg/l at 25 +/-1degC after 8 days; conditions: 192 h; outline: as §1
# Mythimna separata [12] = test: Insecticidal activity against fourth-instar larval stage of Mythimna separata (Oriental armyworm) in compound-pretreated corn leaves assessed as mortality at 100 mg/l at 25 +/-1degC after 4 days
# Culex pipiens pallens [13] = test: Insecticidal activity against fourth-instar larval stage of Culex pipiens pallens (mosquito) assessed as mortality at 1 mg/l at 25 +/-1degC after 8 days; conditions: 192 h; outline: as §1
# Plutella xylostella = test: Insecticidal activity against larvae of Plutella xylostella (diamondback moth) in cabbage leaves assessed as mortality at 25 +/-1degC treated for 5 secs before larval infestation measured after 4 days by leafdip method; conditions: 96 h
# Outline: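 Leaf-dip assay. Cabbage leaf disks (1.8 cm diameter) were dipped in test solution for 5 s, air-dried, and placed in tubes lined with filter paper. Ten second-instar larvae were added per tube. Percent mortality was read 4 days after treatment, in triplicate. LC50 was derived by Finney probit analysis of the mortality regression lines.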
# Spodoptera exigua = test: Insecticidal activity against third-instar larval stage of Spodoptera exigua in cabbage leaves assessed as mortality at 25 +/-1degC treated for 5 secs before larval infestation measured after 4 days by leaf dip method; conditions: foliar, 96 h
# Outline: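 Leaf-dip assay. Fresh cabbage leaf disks (1.8 cm diameter) were dipped in test solution for 5 s before larvae were added. LC50 was calculated by Finney probit analysis of the mortality regression lines.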
# Mythimna separata [14] = test: Insecticidal activity against fourth-instar larval stage of Mythimna separata (Oriental armyworm) in compound-pretreated corn leaves assessed as mortality at 40 mg/l at 25 +/-1degC after 4 days
smiles,measurement,setting,value
O=C(NC(=O)N(SSNc1ccc(C(F)(F)F)cc1)c1ccc(C(F)(F)F)cc1)c1c(F)cccc1F,mortality at 1 µg/mL,Mythimna separata [1],100%
same,mortality at 0.25 µg/mL,Mythimna separata [2],10%
same,mortality at 0.5 µg/mL,Mythimna separata [3],70%
O=C(NC(=O)N(SN1CCCCC1)c1ccc(OC(F)(F)F)cc1)c1c(F)cccc1F,mortality at 0.0025 µg/mL,Culex pipiens pallens [4],75%
same,mortality at 1 µg/mL,Mythimna separata [1],100%
same,mortality at 0.25 µg/mL,Mythimna separata [2],50%
same,mortality at 0.5 µg/mL,Mythimna separata [3],100%
same,mortality at 0.01 µg/mL,Culex pipiens pallens [5],100%
same,mortality at 0.005 µg/mL,Culex pipiens pallens [6],100%
O=C(NC(=O)N(SSN(C(=O)NC(=O)c1ccccc1Cl)c1ccc(OC(F)(F)F)cc1)c1ccc(OC(F)(F)F)cc1)c1ccccc1Cl,mortality at 1 µg/mL,Mythimna separata [1],85%
same,mortality at 0.25 µg/mL,Mythimna separata [2],10%
same,mortality at 2.5 µg/mL,Mythimna separata [7],100%
same,mortality at 0.5 µg/mL,Mythimna separata [3],60%
O=C(NC(=O)N(SN(C(=O)NC(=O)c1c(F)cccc1F)c1ccc(Cl)cc1)c1ccc(Cl)cc1)c1c(F)cccc1F,mortality at 1 µg/mL,Mythimna separata [1],100%
same,mortality at 0.25 µg/mL,Mythimna separata [2],25%
same,mortality at 0.5 µg/mL,Mythimna separata [3],85%
O=C(NC(=O)N(SN1CCCCC1)c1ccccc1)c1c(F)cccc1F,mortality at 200 µg/mL,Mythimna separata [8],90%
same,mortality at 2.5 µg/mL,Culex pipiens pallens [9],70%
same,mortality at 50 µg/mL,Mythimna separata [10],0%
same,mortality at 5 µg/mL,Culex pipiens pallens [11],100%
same,mortality at 100 µg/mL,Mythimna separata [12],40%
same,mortality at 1 µg/mL,Culex pipiens pallens [13],0%
O=C(NC(=O)N(SN1CCOCC1)c1ccc(Cl)cc1)c1c(F)cccc1F,mortality at 0.0025 µg/mL,Culex pipiens pallens [4],0%
same,mortality at 1 µg/mL,Mythimna separata [1],100%
same,mortality at 0.25 µg/mL,Mythimna separata [2],80%
same,mortality at 0.5 µg/mL,Mythimna separata [3],100%
same,mortality at 0.01 µg/mL,Culex pipiens pallens [5],100%
same,mortality at 0.005 µg/mL,Culex pipiens pallens [6],30%
O=C(NC(=O)N(SN1CCCCC1)c1ccc(Cl)cc1)c1c(F)cccc1F,mortality at 0.0025 µg/mL,Culex pipiens pallens [4],0%
same,mortality at 1 µg/mL,Mythimna separata [1],100%
same,mortality at 0.25 µg/mL,Mythimna separata [2],20%
same,mortality at 0.5 µg/mL,Mythimna separata [3],100%
same,mortality at 0.01 µg/mL,Culex pipiens pallens [5],90%
same,mortality at 0.005 µg/mL,Culex pipiens pallens [6],0%
O=C(NC(=O)N(SN(C(=O)NC(=O)c1c(F)cccc1F)c1ccc(OC(F)(F)F)cc1)c1ccc(OC(F)(F)F)cc1)c1ccccc1Cl,LC50,Plutella xylostella,40.1 µg/mL
same,mortality at 1 µg/mL,Mythimna separata [1],100%
same,mortality at 0.25 µg/mL,Mythimna separata [2],50%
same,mortality at 0.5 µg/mL,Mythimna separata [3],95%
same,LC50,Spodoptera exigua,31.4 µg/mL
CCN(CC)SN(C(=O)NC(=O)c1c(F)cccc1F)c1ccc(OC(F)(F)F)cc1,mortality at 0.0025 µg/mL,Culex pipiens pallens [4],40%
same,mortality at 1 µg/mL,Mythimna separata [1],100%
same,mortality at 0.25 µg/mL,Mythimna separata [2],60%
same,mortality at 0.5 µg/mL,Mythimna separata [3],100%
same,mortality at 0.01 µg/mL,Culex pipiens pallens [5],100%
same,mortality at 0.005 µg/mL,Culex pipiens pallens [6],100%
O=C(NC(=O)N(SSN(C(=O)NC(=O)c1c(F)cccc1F)c1ccc(OC(F)(F)F)cc1)c1ccc(OC(F)(F)F)cc1)c1ccccc1Cl,mortality at 1 µg/mL,Mythimna separata [1],100%
same,mortality at 0.25 µg/mL,Mythimna separata [2],0%
same,mortality at 0.5 µg/mL,Mythimna separata [3],40%
O=C(NC(=O)N(SSNc1ccc(OC(F)(F)F)cc1)c1ccc(OC(F)(F)F)cc1)c1c(F)cccc1F,mortality at 1 µg/mL,Mythimna separata [1],100%
same,mortality at 0.25 µg/mL,Mythimna separata [2],30%
same,mortality at 0.5 µg/mL,Mythimna separata [3],90%
O=C(NC(=O)N(SNc1ccc(C(F)(F)F)cc1)c1ccc(C(F)(F)F)cc1)c1c(F)cccc1F,mortality at 1 µg/mL,Mythimna separata [1],100%
same,mortality at 0.25 µg/mL,Mythimna separata [2],45%
same,mortality at 0.5 µg/mL,Mythimna separata [3],80%
CCN(CC)SN(C(=O)NC(=O)c1c(F)cccc1F)c1ccccc1,mortality at 200 µg/mL,Mythimna separata [8],70%
same,mortality at 2.5 µg/mL,Culex pipiens pallens [9],100%
same,mortality at 50 µg/mL,Mythimna separata [10],20%
same,mortality at 5 µg/mL,Culex pipiens pallens [11],100%
same,mortality at 100 µg/mL,Mythimna separata [12],40%
same,mortality at 1 µg/mL,Culex pipiens pallens [13],30%
O=C(NC(=O)N(SN1CCOCC1)c1ccc(OC(F)(F)F)cc1)c1c(F)cccc1F,mortality at 0.0025 µg/mL,Culex pipiens pallens [4],20%
same,LC50,Plutella xylostella,45.1 µg/mL
same,mortality at 1 µg/mL,Mythimna separata [1],100%
same,mortality at 0.25 µg/mL,Mythimna separata [2],80%
same,mortality at 0.5 µg/mL,Mythimna separata [3],100%
same,LC50,Spodoptera exigua,21.4 µg/mL
same,mortality at 0.01 µg/mL,Culex pipiens pallens [5],100%
same,mortality at 0.005 µg/mL,Culex pipiens pallens [6],100%
O=C(NC(=O)c1ccccc1Cl)Nc1ccc(OC(F)(F)F)cc1 [TRIFLUMURON],LC50,Plutella xylostella,49.3 µg/mL
same,mortality at 1 µg/mL,Mythimna separata [1],95%
same,mortality at 0.25 µg/mL,Mythimna separata [2],20%
same,mortality at 2.5 µg/mL,Mythimna separata [7],100%
same,mortality at 0.5 µg/mL,Mythimna separata [3],40%
same,LC50,Spodoptera exigua,12 µg/mL
O=C(NC(=O)N(SSN(C(=O)NC(=O)c1c(F)cccc1F)c1ccc(OC(F)(F)F)cc1)c1ccc(OC(F)(F)F)cc1)c1c(F)cccc1F,mortality at 1 µg/mL,Mythimna separata [1],100%
same,mortality at 0.25 µg/mL,Mythimna separata [2],20%
same,mortality at 0.5 µg/mL,Mythimna separata [3],50%
CCOC(=O)CCN(Cc1ccccc1)SN(C(=O)NC(=O)c1c(F)cccc1F)c1ccccc1,mortality at 200 µg/mL,Mythimna separata [8],70%
same,mortality at 2.5 µg/mL,Culex pipiens pallens [9],60%
same,mortality at 50 µg/mL,Mythimna separata [10],30%
same,mortality at 5 µg/mL,Culex pipiens pallens [11],100%
same,mortality at 100 µg/mL,Mythimna separata [12],40%
same,mortality at 1 µg/mL,Culex pipiens pallens [13],20%
O=C(NC(=O)c1c(F)cccc1F)Nc1ccc(Cl)cc1 [DIFLUBENZURON],mortality at 0.0025 µg/mL,Culex pipiens pallens [4],10%
same,mortality at 1 µg/mL,Mythimna separata [1],100%
same,mortality at 0.25 µg/mL,Mythimna separata [2],45%
same,mortality at 0.5 µg/mL,Mythimna separata [3],100%
same,mortality at 0.01 µg/mL,Culex pipiens pallens [5],100%
same,mortality at 0.005 µg/mL,Culex pipiens pallens [6],50%
O=C(NC(=O)N(SSNc1ccc(C(F)(F)F)cc1)c1ccc(C(F)(F)F)cc1)c1ccccc1Cl,mortality at 1 µg/mL,Mythimna separata [1],70%
same,mortality at 0.25 µg/mL,Mythimna separata [2],0%
same,mortality at 2.5 µg/mL,Mythimna separata [7],100%
same,mortality at 0.5 µg/mL,Mythimna separata [3],60%
CCN(CC)SN(C(=O)NC(=O)c1c(F)cccc1F)c1ccc(Cl)cc1,mortality at 0.0025 µg/mL,Culex pipiens pallens [4],10%
same,mortality at 1 µg/mL,Mythimna separata [1],100%
same,mortality at 0.25 µg/mL,Mythimna separata [2],20%
same,mortality at 0.5 µg/mL,Mythimna separata [3],70%
same,mortality at 0.01 µg/mL,Culex pipiens pallens [5],100%
same,mortality at 0.005 µg/mL,Culex pipiens pallens [6],10%
CCOC(=O)CCN(Cc1ccccc1)SN(C(=O)NC(=O)c1c(F)cccc1F)c1ccc(Cl)cc1,mortality at 1 µg/mL,Mythimna separata [1],100%
same,mortality at 0.25 µg/mL,Mythimna separata [2],30%
same,mortality at 0.5 µg/mL,Mythimna separata [3],50%
same,mortality at 0.01 µg/mL,Culex pipiens pallens [5],60%
same,mortality at 0.005 µg/mL,Culex pipiens pallens [6],0%
O=C(NC(=O)N(SN(C(=O)NC(=O)c1c(F)cccc1F)c1ccc(OC(F)(F)F)cc1)c1ccc(OC(F)(F)F)cc1)c1c(F)cccc1F,mortality at 1 µg/mL,Mythimna separata [1],100%
same,mortality at 0.25 µg/mL,Mythimna separata [2],20%
same,mortality at 0.5 µg/mL,Mythimna separata [3],55%
O=C(NC(=O)N(SNc1ccc(OC(F)(F)F)cc1)c1ccc(OC(F)(F)F)cc1)c1c(F)cccc1F,mortality at 1 µg/mL,Mythimna separata [1],100%
same,mortality at 0.25 µg/mL,Mythimna separata [2],40%
same,mortality at 0.5 µg/mL,Mythimna separata [3],90%
CCOC(=O)CCN(Cc1ccccc1)SN(C(=O)NC(=O)c1c(F)cccc1F)c1ccc(OC(F)(F)F)cc1,mortality at 40 µg/mL,Mythimna separata [14],0.0025%
same,mortality at 1 µg/mL,Mythimna separata [1],100%
same,mortality at 0.01 µg/mL,Culex pipiens pallens [5],100%
O=C(NC(=O)N(SNc1ccc(Cl)cc1)c1ccc(Cl)cc1)c1c(F)cccc1F,mortality at 1 µg/mL,Mythimna separata [1],100%
same,mortality at 0.25 µg/mL,Mythimna separata [2],0%
same,mortality at 0.5 µg/mL,Mythimna separata [3],70%
O=C(NC(=O)N(SSNc1ccc(OC(F)(F)F)cc1)c1ccc(OC(F)(F)F)cc1)c1ccccc1Cl,mortality at 1 µg/mL,Mythimna separata [1],100%
same,mortality at 0.25 µg/mL,Mythimna separata [2],30%
same,mortality at 0.5 µg/mL,Mythimna separata [3],60%
